Reference: ChEMBL document CHEMBL1138476 (J Med Chem, 2009)

How the values were obtained:
[1] = target: T1, Corticotropin-releasing factor receptor 1 (Rattus norvegicus, UniProt P35353); assay: Displacement of [125I]Tyro-rat/human CRF from CRF1 receptor in rat cortical membrane by gamma counting; assay type: cell membranes
T1 sequence (P35353 whole entry): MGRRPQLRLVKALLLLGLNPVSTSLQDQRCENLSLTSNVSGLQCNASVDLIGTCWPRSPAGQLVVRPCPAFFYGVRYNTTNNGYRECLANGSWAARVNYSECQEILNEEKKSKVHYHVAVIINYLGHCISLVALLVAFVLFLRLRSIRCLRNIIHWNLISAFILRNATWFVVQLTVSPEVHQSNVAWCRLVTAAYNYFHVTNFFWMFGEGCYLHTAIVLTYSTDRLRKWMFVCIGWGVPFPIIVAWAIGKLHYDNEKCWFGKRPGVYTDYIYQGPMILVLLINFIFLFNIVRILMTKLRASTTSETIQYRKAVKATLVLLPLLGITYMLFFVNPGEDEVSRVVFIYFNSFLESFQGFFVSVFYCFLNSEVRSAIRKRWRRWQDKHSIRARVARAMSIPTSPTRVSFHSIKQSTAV
In short: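 Binding to CRF receptors in rat cortical homogenate.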

[2] = AUC in Beagle dog at 1 mg/kg, po by cassette dosing; assay type: ADME, organism-based, Canis lupus familiaris; parameters: dose 1 mg/kg, route oral; settings: plasma
[3] = Cmax in Beagle dog at 1 mg/kg, po by cassette dosing; assay type: ADME, organism-based, Canis lupus familiaris; parameters: dose 1 mg/kg, route oral; settings: in vivo
[4] = Half life in Beagle dog at 1 mg/kg, po by cassette dosing; assay type: ADME, organism-based, Canis lupus familiaris; parameters: dose 1 mg/kg, route oral; settings: in vivo
Rattus norvegicus [5] = assay: Effect on gastrointestinal motility in fasted Sprague-Dawley rat assessed as distance of charcoal moved from stomach to cecum at 3 mg/kg, po (RVb= 42.1+/-1.8 %)
Rattus norvegicus [6] = assay: Effect on gastrointestinal motility in fasted Sprague-Dawley rat assessed as distance of charcoal moved from stomach to cecum at 0.3 mg/kg, ip (RVb= 38.4+/-3.8 %); assay type: functional, Caecum; settings: route intraperitoneal
Rattus norvegicus [7] = assay: Toxicity in rat assessed as total distance traveled at 3 mg/kg, po after 1 hr by spontaneous locomotor test; assay type: organism-based; parameters: dose 3 mg/kg, route oral; settings: in vivo
In short: (§1)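 Rat spontaneous locomotor activity test with oral dosing in 0.25% Methocel 1 h before testing, at doses up to 100 mg/kg. Values are mean ± SEM, with N rats per group, compared with the vehicle (zero-dose) group.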

Rattus norvegicus [8] = assay: Toxicity in rat assessed as total distance traveled at 10 mg/kg, po after 1 hr by spontaneous locomotor test; assay type: functional; in short: as §1
Rattus norvegicus [9] = assay: Toxicity in rat assessed as total distance traveled at 30 mg/kg, po after 1 hr by spontaneous locomotor test; assay type: functional; in short: as §1
Rattus norvegicus [10] = assay: Toxicity in rat assessed as total distance traveled at 100 mg/kg, po after 1 hr by spontaneous locomotor test; assay type: organism-based; parameters: dose 100 mg/kg, route oral; settings: in vivo; in short: as §1
Rattus norvegicus [11] = assay: Toxicity in rat assessed as time spent on rotarod at 3 mg/kg, po after 1 hr by rotarod test; assay type: organism-based; parameters: dose 3 mg/kg, route oral; settings: in vivo
In short: (§2)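 Rats, n = 8 per dose, dosed po in 0.25% Methocel 1 h before testing, at 0, 1.0, 3.0, 10, 30 and 100 mg/kg. Read-out is time on rotorod (s), mean ± SEM, compared with the vehicle (zero-dose) group.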

Rattus norvegicus [12] = assay: Toxicity in rat assessed as time spent on rotarod at 10 mg/kg, po after 1 hr by rotarod test; assay type: organism-based; parameters: dose 10 mg/kg, route oral; settings: in vivo; in short: as §2
Rattus norvegicus [13] = assay: Toxicity in rat assessed as time spent on rotarod at 30 mg/kg, po after 1 hr by rotarod test; assay type: organism-based; parameters: dose 30 mg/kg, route oral; settings: in vivo; in short: as §2

Row | SMILES | IC50 [1] | also measured
1 | COCCN(CCOC)c1nc(C)nc2c(-c3cnc(N(C)C)cc3C)c(C)nn12 | 91.9 nM | 
2 | CCN(CC)c1nc(C)nc2c(-c3cnc(OC)cc3C)c(C)nn12 | 14.5 nM | 
3 | CCC(CC)Nc1nc(C)nc2c(-c3cnc(OC)cc3C)c(C)nn12 | 3 nM | 
4 | CCCCN(CCC)c1nc(C)nc2c(-c3ccc(OC)nc3C)c(C)nn12 | 2.4 nM | 
5 | CCCN(C)c1nc(C)nc2c(-c3ccc(OC)nc3C)c(C)nn12 | 17.6 nM | 
6 | CCCCN(C)c1nc(C)nc2c(-c3ccc(OC)nc3C)c(C)nn12 | 8.1 nM | 
7 | COCCN(CCOC)c1nc(C)nc2c(-c3cnc(OC)cc3C)c(C)nn12 | 23.8 nM | 
8 | CCCCN(CC)c1nc(C)nc2c(-c3ccc(OC)nc3C)c(C)nn12 | 4.9 nM | 
9 | COCCN(CCOC)c1nc(C)nc2c(-c3ccc(OC)nc3C)c(C)nn12 | 8.5 nM | AUC [2]: 1.47 µM·h; Cmax [3]: 275 nM; half-life [4]: 10.3 h
10 | COCCNc1nc(C)nc2c(-c3c(C)cc(N(C)C)nc3C)c(C)nn12 | > 10000 nM | 
11 | COCCN(CC1CC1)c1nc(C)nc2c(-c3ccc(OC)nc3C)c(C)nn12 | 3.1 nM | AUC [2]: 1.73 µM·h; Cmax [3]: 314 nM; half-life [4]: 11.4 h
12 | CCCN(CC1CC1)c1nc(C)nc2c(-c3ccc(OC)nc3C)c(C)nn12 | 1.6 nM | 
13 | CCC(CC)Nc1nc(C)nc2c(-c3ccc(OC)nc3C)c(C)nn12 | 3.1 nM | 
14 | CCC(CC)Nc1nc(C)nc2c(-c3cnc(N(C)C)cc3C)c(C)nn12 | 24.8 nM | 
15 | CCN(CC)c1nc(C)nc2c(-c3cnc(N(C)C)cc3C)c(C)nn12 | 13.8 nM | 
16 | CN1[C@@H]2CC[C@H]1C[C@@H](OC(=O)C(CO)c1ccccc1)C2 (mixture of isomers) [ATROPINE] |  | Activity (Rattus norvegicus [5]): 27.5%
17 | C[N+](C)(C)CCOC(N)=O.[Cl-] [CARBACHOL] |  | Activity (Rattus norvegicus [6]): 55.8%
18 | CNC1=Nc2ccc(Cl)cc2C(c2ccccc2)=[N+]([O-])C1 [CHLORDIAZEPOXIDE] |  | Activity (Rattus norvegicus [7]): 4624 cm; Activity (Rattus norvegicus [8]): 3981 cm; Activity (Rattus norvegicus [9]): 2162 cm; Activity (Rattus norvegicus [10]): 1062 cm; Time (Rattus norvegicus [11]): 227 s; Time (Rattus norvegicus [12]): 128 s; Time (Rattus norvegicus [13]): 114 s
